This is a sample that favours compounds with a hit; in the whole collection about 1.2% have one here.
Efflux pump inh = blocks antifungal efflux pumps in multiplex yeast assay. S. cerevisiae Candida pump triplex, Nile Red efflux. inhibition, % at 10 µM. hit rate 0.44% among 330,000. AID 485275;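 active = plate passing quality check with inhibition over a set limit, or well fluorescence over plate mean plus 4 SD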;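 also: Nile Red retained in pooled yeast measured as flow cytometry median fluorescence; 0% = buffer negative control and 100% = Enniatin B positive control; higher means more Nile Red kept so more efflux inhibition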
CaV13 ICDI inh = Primary screen for inhibitors of IQ motif and Ca2+-dependent inactivation inhibitor domain binding in CACNA1D, Förster resonance energy transfer in living cells, … | HEK cells, CFP/YFP FRET ICDI-IQ, plate reader, 10 min; percent FRET-ratio fall versus neutral wells | inhibition, % at 12.3 µM | hit rate 0.098% among 340,000 | AID 743397;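 active = mean replicate inhibition of at least 30% and at least 1% of replicates passing that level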;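 also: 0% = median of the neutral control wells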
FN deposition inh = fibronectin deposition inhibition. AH1F fibroblasts, Alexa488-fibronectin deposition fluorescence, overnight. inhibition, % at 12.6 µM. hit rate 0.086% among 350,000. AID 743247;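 active = mean inhibition across replicates of 30% or more, regardless of how many single replicates reach that level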;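 also: positive control wells lacked labelled fibronectin entirely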
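Material: AH1F fibroblast monolayer depositing Alexa488-labelled fibronectin into matrix | Input: 10000 AH1F cells/well | Medium: DMEM plus 2% serum, read in PBS | Reagent: Alexa488-fibronectin, 24 nM final in well | Compound dosing: One dose per compound, pinned | Schedule: 1 h adhesion, overnight exposure | Measured by: Fluorescence at 485 nm excitation, 525 nm emission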
SR-BI uptake up = enhances SR-BI lipid uptake from DiI-HDL | CHO ldlA[mSR-BI] cells, DiI-HDL uptake fluorescence, 3 h; 100 = double the neutral-control signal | activation, % at 12.5 µM | hit rate 0.096% among 320,000;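 active = mean replicate activation of at least 60% and every replicate at or above 60%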;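 also: 0% = median plate neutral-control signal and 100% = twice that signal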
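Material: SR-BI-overexpressing, LDLR-lacking CHO cells | Dosing: Single compound concentration, delivered by pin transfer | Probe or stimulus: Labelled HDL, 10 µg/mL | Signal: Bottom-read cell fluorescence after medium removal, ex 550/em 595 nm | Schedule: 3 h, 37 °C | Evaluation: HDL uptake via cellular fluorescence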
SR-BI HDL uptake = inhibitors of mouse SR-BI mediated HDL lipid uptake. Q61009. ldlA[mSR-BI] CHO cells, DiI-HDL uptake fluorescence, 3 h. inhibition, % at 12.5 µM. hit rate 0.96% among 320,000. AID 488896;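 active = mean replicate inhibition of at least 70% and a set share of replicates each scoring 70 or more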;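 also: 0% = median of neutral control wells and 100% = median of positive control wells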
Target sequence (Q61009 whole entry, looked up): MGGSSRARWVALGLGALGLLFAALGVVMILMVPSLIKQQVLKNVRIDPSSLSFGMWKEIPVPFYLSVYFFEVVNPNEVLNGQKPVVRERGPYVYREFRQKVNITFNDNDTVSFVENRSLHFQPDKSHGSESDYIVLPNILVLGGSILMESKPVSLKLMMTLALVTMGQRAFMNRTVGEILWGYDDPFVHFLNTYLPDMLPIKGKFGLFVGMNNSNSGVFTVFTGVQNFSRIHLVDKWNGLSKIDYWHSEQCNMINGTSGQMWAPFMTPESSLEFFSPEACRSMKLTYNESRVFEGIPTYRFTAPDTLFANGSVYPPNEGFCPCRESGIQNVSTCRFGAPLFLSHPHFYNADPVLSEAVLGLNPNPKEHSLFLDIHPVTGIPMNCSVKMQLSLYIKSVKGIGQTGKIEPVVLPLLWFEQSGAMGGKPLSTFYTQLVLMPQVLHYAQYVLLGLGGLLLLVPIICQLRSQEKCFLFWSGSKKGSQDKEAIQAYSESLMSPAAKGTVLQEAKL
Yeast cmpd fluor = compound fluorescence in yeast efflux pump counter-screen. shares compounds with Efflux pump inh. S. cerevisiae AD/pABC3, flow cytometry. fluorescence ratio to DMSO, % at 10 µM. hit rate 4% among 1,700;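 active = fluorescence ratio to DMSO above its plate's cutoff, the plate mean ratio plus 5 SD, cut at about 210% in these data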;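 also: unstained yeast with no Nile Red so the signal is compound autofluorescence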
CaMdr1 efflux inh = Candida Mdr1 efflux pump inhibition | shares compounds with Efflux pump inh | S. cerevisiae AD/CaMDR1, Nile Red efflux, flow cytometry | inhibition, % at 10 µM | hit rate 1% among 1,700 | AID 588518; in the data active = inhibition above about 26%;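 also: 0% = DMSO vehicle and 100% = reference inhibitor; higher means more Nile Red retained so more efflux inhibition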
Cdr2 pump inh = Candida Cdr2 efflux pump inhibition. shares compounds with Efflux pump inh. S. cerevisiae AD/CaCDR2, Nile Red retention, flow cytometry. Nile Red retention ratio vs DMSO, % at 10 µM. hit rate 4% among 1,700. AID 588520; in the data active = Nile Red retention ratio vs DMSO above about 190%;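 also: higher ratio means more blocking of Cdr2 efflux of the dye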
CaCdr1 efflux inh = blocks the Candida albicans Cdr1 efflux pump in yeast; inhibition, % at 10 µM; hit rate 1% among 1,700; shares compounds with Efflux pump inh; S. cerevisiae AD/CaCDR1, Nile Red efflux, flow cytometry;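 active = inhibition above the screen-wide mean plus twice its standard deviation, cut at about 32% in these data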
Starred values were filed as active, the others as inactive; nt = no result shown.

SMILES	Efflux pump inh	CaV13 ICDI inh	FN deposition inh	SR-BI uptake up	SR-BI HDL uptake	Yeast cmpd fluor	CaMdr1 efflux inh	Cdr2 pump inh	CaCdr1 efflux inh
CN(C)C(=O)C[C@H]1CC[C@@H]2[C@H](COc3ccc(NC(=O)C4CCC4)cc3C(=O)N2C)O1	nt	nt	-6.7	nt	nt	nt	nt	nt	nt
CCOC(=O)c1c(NC(=O)c2ccn(CC)n2)sc2c1CCC2	0.4*	-2.4	-5.1	5.2	-5.2	97.8	-0.1	98.1	0.0
O=C(NCCCC1CCCC1)C1CCC(=O)N(Cc2ccc(Cl)cc2)C1 (configuration not stated)	6.4*	-6.3	1.5	0.5	-0.5	98.3	-0.1	97.5	0.0
O=C(CN1CCN(c2ncc(C(F)(F)F)cc2Cl)CC1)N1CCN(c2ncc(C(F)(F)F)cc2Cl)CC1	0.8*	-3.9	-17.2	-30.6	30.6	106.7	-0.2	112.0	0.1
Cc1ccccc1CN1CCC(n2nccc2NC(=O)CCCc2ccccc2)CC1	1.5*	-4.3	-1.2	-14.4	14.4	87.6	-0.2	93.2	-0.5
C[C@@H]1CN([C@H](C)CO)C(=O)Cc2cc(NC(=O)c3ccncc3)ccc2O[C@@H]1CN(C)CC1CC1	nt	nt	-1.2	nt	nt	nt	nt	nt	nt
COc1ccc(OC)c(/C=N\NC(=O)c2cc3c(ccc4ccccc43)o2)c1	0.2	-4.6	5.0	nt	47.1	nt	nt	nt	nt
O=C(CSc1nnc(Cc2cccs2)n1Cc1ccco1)Nc1cccc(Cl)c1	-0.1	-2.5	8.5	-30.6	30.6	136.8	0.2	89.3	2.0
Cc1ccc(-n2nc3c(=O)n(CC(=O)NCc4cccs4)nc(C)c3c2C)cc1	-0.1	-2.4	-3.3	-3.7	3.7	99.0	-0.1	105.1	-0.1
Cc1cccc(C(C)C)c1NC(=O)Cc1ccc(S(=O)(=O)N2CCOCC2)s1	0.5*	-6.0	3.2	4.7	-4.7	285.2*	0.9	112.3	0.3
Cc1noc(C)c1S(=O)(=O)Nc1ccc2c(c1)C(=O)N([C@@H](C)CO)C[C@H](C)[C@H](CN(C)S(=O)(=O)c1c(C)noc1C)OCCCC[C@@H](C)O2	nt	nt	-0.1	nt	nt	nt	nt	nt	nt
COc1ccc(S(=O)(=O)N(C)C[C@H]2OCCCC[C@H](C)Oc3ccc(NS(=O)(=O)c4ccc(Cl)cc4)cc3C(=O)N([C@H](C)CO)C[C@H]2C)cc1	nt	nt	-7.3	nt	nt	nt	nt	nt	nt
COc1cccc(CN2CC3(C2)[C@H](c2ccccc2)[C@@H](CO)N3Cc2cccc(OC)c2)c1	nt	nt	-5.3	nt	nt	nt	nt	nt	nt
Cc1ccc(S(=O)(=O)CCSc2n[nH]c(=O)n2-c2ccccc2)cc1	0.3	8.5	-5.1	nt	nt	nt	nt	nt	nt
O=C(C[C@H]1CC[C@@H](NS(=O)(=O)c2ccccc2)[C@H](CO)O1)N1CCC(Cc2ccccc2)CC1	nt	nt	-3.3	nt	nt	nt	nt	nt	nt
O=C(C1CC1)N1CC2(C1)[C@@H](c1ccccc1)[C@@H](CO)N2CC1CCCC1	nt	nt	1.0	nt	nt	nt	nt	nt	nt
CN(C)C(=O)c1cccc(-c2ccc(C3[C@@H]4CN(S(=O)(=O)Cc5ccccc5)C[C@H]3N4)cc2)c1 (some centres not stated)	nt	nt	-2.9	nt	nt	nt	nt	nt	nt
COc1ccccc1CNC(=O)C[C@H]1CC[C@@H]2[C@H](COC[C@@H](O)CN2C(=O)Nc2ccccc2)O1	nt	nt	-4.2	nt	nt	nt	nt	nt	nt
Cc1nc(-c2ccc(NC(=O)c3ccco3)cc2)cs1	0.1	-4.1	-3.4	-14.6	14.6	nt	nt	nt	nt
NC1=NC[C@@H](Cc2ccc(O)cc2)N1CCc1cccc2ccccc12	-0.1	-3.7	-4.1	-13.4	13.4	93.7	-0.3	90.9	-0.3
CCNC(=O)C[C@H]1CC[C@H]2[C@H](COc3ccc(NC(=O)Nc4cccc(OC)c4)cc3C(=O)N2C)O1	nt	nt	1.1	nt	nt	nt	nt	nt	nt
Cc1cc(S(=O)(=O)NCC(c2ccc3c(c2)OCO3)N2CCOCC2)ccc1F (configuration not stated)	1.0*	-13.4	-9.4	18.5	-18.5	100.0	-0.4	114.4	-0.1
C[C@@H]1CN(C)C(=O)c2cc(N(C)C)ccc2O[C@@H]1CN(C)C(=O)OC(C)(C)C	nt	nt	-4.6	nt	nt	nt	nt	nt	nt
N#CC(C#N)=C1C=C2C=C(N3CCCCCC3)CCC2CC1 (configuration not stated)	nt	-32.4	nt	-44.5	44.5	258.5*	1.6	271.3*	0.8
CO[C@H]1CN(C)C(=O)c2cc(NC(C)=O)ccc2OC[C@@H](C)N(Cc2cccnc2)C[C@H]1C	nt	nt	-6.4	nt	nt	nt	nt	nt	nt
SMILES	Efflux pump inh	CaV13 ICDI inh	FN deposition inh	SR-BI uptake up	SR-BI HDL uptake	Yeast cmpd fluor	CaMdr1 efflux inh	Cdr2 pump inh	CaCdr1 efflux inh
O=C(Nc1ccc(N2CCCCC2)cc1)c1ccc([N+](=O)[O-])o1	-0.3	-8.6	3.2	-24.0	24.0	nt	nt	nt	nt
NC(=O)[C@H]1CC2(CC(c3cccc(NC(=O)COc4ccc(Cl)cc4)c3)=NO2)CN1C(=O)c1ccc(Cl)cc1 (some centres not stated)	-0.3	-6.1	10.3	-66.2	66.2	nt	nt	nt	nt
O=C(O)C[C@@H]1C[C@@H]2c3cc(NC(=O)C4CCOCC4)ccc3O[C@@H]2[C@@H](CO)O1	nt	nt	2.7	nt	nt	nt	nt	nt	nt
Cn1cc(Br)c(C(=O)Nc2sc3c(c2C(N)=O)CCC3)n1	0.1	nt	nt	-15.4	15.4	100.2	-0.2	93.0	-0.1
O=C1C(Cc2cccc([N+](=O)[O-])c2)SC(=Nc2ccccc2)N1c1ccccc1 (configuration not stated)	13.5*	-5.4	-5.8	-7.3	7.3	119.6	0.6	110.2	0.0
CCc1cccc2c(C(=O)COC(=O)/C=C/c3ccc(O)c(OC)c3)c[nH]c12	-0.3	-4.4	-5.3	-75.5	75.5*	nt	nt	nt	nt
O=C(NNc1cc(N2CCCC2)nc(N2CCCC2)n1)c1ccc([N+](=O)[O-])cc1	0.7*	64.2*	-15.8	-8.1	8.1	116.4	0.6	116.2	0.3
C[C@@H]1CN([C@@H](C)CO)S(=O)(=O)c2ccc(-c3cncnc3)cc2O[C@@H]1CN(C)C(=O)c1ccc2c(c1)OCO2	nt	nt	-4.3	nt	nt	nt	nt	nt	nt
COc1ccc(OC)c2c1C(=O)C(Cl)=C(Cl)C2=O	1.5*	-1.0	60.5*	-31.2	31.2	122.8	1.1	245.8*	0.6
COc1cccc(NC(=O)N[C@@H]2C=C[C@@H](CC(=O)Nc3ccccc3)O[C@@H]2CO)c1	nt	nt	0.7	nt	nt	nt	nt	nt	nt
CO[C@H]1CN(C)C(=O)c2ccc(NS(C)(=O)=O)cc2OC[C@H](C)NC[C@@H]1C	nt	nt	-22.7	nt	nt	nt	nt	nt	nt
COc1ccc(C(=O)Cc2nnc(C)s2)c(OC)c1	8.0*	-4.3	-9.5	-12.1	12.1	99.0	-0.1	102.9	-0.1
